In ChEMBL document CHEMBL1781909, “Potent mGluR5 antagonists: pyridyl and thiazolyl-ethynyl-3,5-disubstituted-phenyl series” (Bioorg Med Chem Lett, 2011):

Tests used:
[1] = biological target: T1, Metabotropic glutamate receptor 5 (Rattus norvegicus, UniProt P31424); test: Displacement of [3H]methoxy-PEPY from rat mGluR5 expressed in human HEK-293 cells by liquid scintillation counting; assay type: cell-based, HEK293
Outline: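 Membranes from stable rat mGluR5-HEK293A cells (10 µg/well) incubated with 2 nM [3H]methoxy-PEPY in 50 mM Tris/0.9% NaCl, pH 7.4, with or without compound, 1 h at room temperature with shaking. Filtered on GF/B, washed three times, counted by liquid scintillation. Ki derived from fitted IC50; three experiments in duplicate.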

[2] = biological target: T1, Metabotropic glutamate receptor 5; test: Antagonist activity at rat mGluR5 expressed in human HEK-293 cells assessed as inhibition of glutamate-induced intracellular calcium mobilization; assay type: functional, cell-based, HEK293
[3] = Octanol-phosphate buffer partition coefficient, log D of the compound at pH 7.4; assay type: physicochemical
Outline: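 Log D measured as partition of the [123I]-labelled compound between octanol and phosphate buffer pH 7.4.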

Rattus norvegicus = test: Analgesic activity in ip dosed rat post-operative pain model; assay type: functional

T1 sequence (P31424 whole entry): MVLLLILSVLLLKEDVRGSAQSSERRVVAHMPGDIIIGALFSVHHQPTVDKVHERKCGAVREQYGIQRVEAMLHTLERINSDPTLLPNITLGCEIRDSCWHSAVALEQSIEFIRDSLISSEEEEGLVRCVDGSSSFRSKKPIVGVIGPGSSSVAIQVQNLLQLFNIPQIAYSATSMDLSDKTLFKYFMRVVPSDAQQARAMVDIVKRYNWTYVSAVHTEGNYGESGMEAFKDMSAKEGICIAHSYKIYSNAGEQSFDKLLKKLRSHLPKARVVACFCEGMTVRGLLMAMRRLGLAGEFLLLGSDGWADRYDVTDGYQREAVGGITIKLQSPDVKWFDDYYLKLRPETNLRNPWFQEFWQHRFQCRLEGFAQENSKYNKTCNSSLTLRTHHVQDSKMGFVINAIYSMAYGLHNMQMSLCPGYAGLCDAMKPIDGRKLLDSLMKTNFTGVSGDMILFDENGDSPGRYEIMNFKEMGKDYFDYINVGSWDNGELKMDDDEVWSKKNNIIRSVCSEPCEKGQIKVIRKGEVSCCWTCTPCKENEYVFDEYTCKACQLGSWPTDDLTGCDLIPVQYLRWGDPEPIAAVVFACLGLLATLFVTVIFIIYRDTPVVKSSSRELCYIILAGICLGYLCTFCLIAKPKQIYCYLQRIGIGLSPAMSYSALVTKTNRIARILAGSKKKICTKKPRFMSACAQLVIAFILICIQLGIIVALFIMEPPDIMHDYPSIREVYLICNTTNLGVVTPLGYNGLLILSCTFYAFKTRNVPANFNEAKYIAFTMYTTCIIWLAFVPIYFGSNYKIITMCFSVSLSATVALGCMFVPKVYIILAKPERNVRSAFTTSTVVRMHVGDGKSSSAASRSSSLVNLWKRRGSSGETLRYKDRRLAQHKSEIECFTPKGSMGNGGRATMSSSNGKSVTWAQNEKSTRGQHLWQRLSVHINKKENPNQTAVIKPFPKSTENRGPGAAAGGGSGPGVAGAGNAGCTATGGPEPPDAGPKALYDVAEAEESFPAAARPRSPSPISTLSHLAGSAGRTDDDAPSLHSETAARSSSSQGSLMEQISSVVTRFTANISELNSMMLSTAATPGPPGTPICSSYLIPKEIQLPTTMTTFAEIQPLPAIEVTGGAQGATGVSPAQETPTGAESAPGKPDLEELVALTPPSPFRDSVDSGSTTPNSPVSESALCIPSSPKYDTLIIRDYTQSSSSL

Ki [1]	IC50 [2]	SMILES	other results
0.36 nM	2.63 nM	Cc1nc(C#Cc2cc(C#N)cc([N+](=O)[O-])c2)cs1	
0.93 nM	0.73 nM	Cc1nc(C#Cc2cc(Br)cc([N+](=O)[O-])c2)cs1	
	0.66 nM	N#Cc1cc(I)cc(C#Cc2ccccn2)c1	
0.127 nM	1.61 nM	Cc1nc(C#Cc2cc(Cl)cc(C#N)c2)cs1	
0.106 nM	1.06 nM	Cc1nc(C#Cc2cc(Br)cc(C#N)c2)cs1	
2.14 nM	1.05 nM	Cc1nc(C#Cc2cc(I)cc(C#N)c2)cs1	
0.3 nM	0.61 nM	Cc1nc(C#Cc2cc(F)cc([N+](=O)[O-])c2)cs1	
1.84 nM	1.75 nM	Cc1nc(C#Cc2cc(I)cc([N+](=O)[O-])c2)cs1	
1.06 nM	1.11 nM	Cc1nc(C#Cc2cc(F)cc(Br)c2)cs1	
0.69 nM	1.45 nM	Cc1nc(C#Cc2cc(Br)cc(Br)c2)cs1	
	3.68 nM	Cc1cccc(C#Cc2cc(C#N)cc([N+](=O)[O-])c2)n1	
	0.63 nM	Cc1cccc(C#Cc2cc(Br)cc([N+](=O)[O-])c2)n1	
	1.22 nM	Cc1cccc(C#Cc2cc(Cl)cc(C#N)c2)n1	
	1.22 nM	Cc1cccc(C#Cc2cc(F)cc(C#N)c2)n1	
	0.71 nM	Cc1cccc(C#Cc2cc(I)cc(C#N)c2)n1	
	2.64 nM	Cc1ccc(C#Cc2cc(C#N)cc([N+](=O)[O-])c2)nc1	
	7.36 nM	Cc1ccc(C#Cc2cc(Br)cc([N+](=O)[O-])c2)nc1	
	1.22 nM	Cc1ccc(C#Cc2cc(Cl)cc(C#N)c2)nc1	
	0.32 nM	Cc1ccc(C#Cc2cc(F)cc(C#N)c2)nc1	
	1.02 nM	Cc1ccc(C#Cc2cc(Br)cc(C#N)c2)nc1	
	1.32 nM	N#Cc1cc(C#Cc2ccccn2)cc([N+](=O)[O-])c1	
	0.39 nM	O=[N+]([O-])c1cc(Br)cc(C#Cc2ccccn2)c1	
	1.03 nM	N#Cc1cc(Cl)cc(C#Cc2ccccn2)c1	
	0.66 nM	O=[N+]([O-])c1cc(F)cc(C#Cc2ccccn2)c1	
	2.09 nM	O=[N+]([O-])c1cc(I)cc(C#Cc2ccccn2)c1	
		Cc1cccc(C#Cc2cc([123I])cc(C#N)c2)n1	logD [3]: 2.3
0.36 nM	1.89 nM	Cc1nc(C#Cc2cc(F)cc(C#N)c2)cs1	
		Cc1cccc(C#Cc2ccccc2)n1	ED50 (Rattus norvegicus): 15 mg/kg
